{
  "source": "ChEMBL document CHEMBL1250448",
  "about": "“Inhibitor hijacking of Akt activation” (Nat Chem Biol, 2009)",
  "key": {"[1]": {"biological_target": "Cyclin-dependent kinase 2/cyclin A (Homo sapiens) (UniProt P24941+P20248+P78396)", "assay": "Inhibition of CDK2/cyclin A at 1 uM in presence of 10 uM ATP by Select Screen kinase assay relative to untreated control", "type": "protein-complex assay", "how_it_was_run": "(§1)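 Single-point screen at 1 μM against a panel of 220 purified kinases, run by Invitrogen staff as a SelectScreen profiling service. Read-out is percent inhibition of kinase activity.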"}, "[2]": {"biological_target": "RAC-gamma serine/threonine-protein kinase (Homo sapiens) (UniProt Q9Y243)", "assay": "Inhibition of AKT3 at 1 uM in presence of 10 uM ATP by Select Screen kinase assay relative to untreated control", "how_it_was_run": "as §1"}, "[3]": {"biological_target": "Platelet-derived growth factor receptor beta (Homo sapiens) (UniProt P09619)", "assay": "Inhibition of PDGFRbeta at 1 uM in presence of 100 uM ATP by Select Screen kinase assay relative to untreated control"}, "[4]": {"biological_target": "Calcium/calmodulin-dependent protein kinase type IV (Homo sapiens) (UniProt Q16566)", "assay": "Inhibition of CAMK4 at 1 uM in presence of 10 uM ATP by Select Screen kinase assay relative to untreated control", "how_it_was_run": "as §1"}, "[5]": {"biological_target": "Mitogen-activated protein kinase 11 (Homo sapiens) (UniProt Q15759)", "assay": "Inhibition of MAPK11 at 1 uM in presence of 100 uM ATP by Select Screen kinase assay relative to untreated control"}, "[6]": {"biological_target": "Serine/threonine-protein kinase pim-2 (Homo sapiens) (UniProt Q9P1W9)", "sequence (Q9P1W9 whole entry, looked up)": "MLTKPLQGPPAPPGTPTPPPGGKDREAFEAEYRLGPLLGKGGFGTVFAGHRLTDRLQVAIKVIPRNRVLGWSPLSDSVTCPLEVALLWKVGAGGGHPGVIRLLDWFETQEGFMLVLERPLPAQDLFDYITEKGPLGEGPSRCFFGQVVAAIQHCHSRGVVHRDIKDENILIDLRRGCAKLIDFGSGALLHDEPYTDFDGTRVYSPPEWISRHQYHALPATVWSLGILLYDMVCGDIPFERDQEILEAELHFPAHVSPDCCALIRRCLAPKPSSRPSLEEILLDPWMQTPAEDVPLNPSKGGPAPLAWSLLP", "assay": "Inhibition of PIM2 at 1 uM in presence of 10 uM ATP by Select Screen kinase assay relative to untreated control"}, "[7]": {"biological_target": "Serine/threonine-protein kinase Sgk2 (Homo sapiens) (UniProt Q9HBY8)", "assay": "Inhibition of SGK2 at 1 uM in presence of 10 uM ATP by Select Screen kinase assay relative to untreated control", "how_it_was_run": "(§2)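 Commercial SelectScreen profiling panel of 220 purified kinases. Each kinase was tested at a single inhibitor concentration of 1 μM, and activity was expressed as percent inhibition.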"}, "[8]": {"biological_target": "3-phosphoinositide-dependent protein kinase 1 (Homo sapiens) (UniProt O15530)", "assay": "Inhibition of PDK1 at 1 uM in presence of 10 uM ATP by Select Screen kinase assay relative to untreated control", "how_it_was_run": "as §2"}, "[9]": {"biological_target": "Testis-specific serine/threonine-protein kinase 2 (Homo sapiens) (UniProt Q96PF2)", "assay": "Inhibition of STK22B at 1 uM in presence of 10 uM ATP by Select Screen kinase assay relative to untreated control", "how_it_was_run": "as §2"}, "[10]": {"biological_target": "Ribosomal protein S6 kinase alpha-4 (Homo sapiens) (UniProt O75676)", "sequence (O75676 whole entry, looked up)": "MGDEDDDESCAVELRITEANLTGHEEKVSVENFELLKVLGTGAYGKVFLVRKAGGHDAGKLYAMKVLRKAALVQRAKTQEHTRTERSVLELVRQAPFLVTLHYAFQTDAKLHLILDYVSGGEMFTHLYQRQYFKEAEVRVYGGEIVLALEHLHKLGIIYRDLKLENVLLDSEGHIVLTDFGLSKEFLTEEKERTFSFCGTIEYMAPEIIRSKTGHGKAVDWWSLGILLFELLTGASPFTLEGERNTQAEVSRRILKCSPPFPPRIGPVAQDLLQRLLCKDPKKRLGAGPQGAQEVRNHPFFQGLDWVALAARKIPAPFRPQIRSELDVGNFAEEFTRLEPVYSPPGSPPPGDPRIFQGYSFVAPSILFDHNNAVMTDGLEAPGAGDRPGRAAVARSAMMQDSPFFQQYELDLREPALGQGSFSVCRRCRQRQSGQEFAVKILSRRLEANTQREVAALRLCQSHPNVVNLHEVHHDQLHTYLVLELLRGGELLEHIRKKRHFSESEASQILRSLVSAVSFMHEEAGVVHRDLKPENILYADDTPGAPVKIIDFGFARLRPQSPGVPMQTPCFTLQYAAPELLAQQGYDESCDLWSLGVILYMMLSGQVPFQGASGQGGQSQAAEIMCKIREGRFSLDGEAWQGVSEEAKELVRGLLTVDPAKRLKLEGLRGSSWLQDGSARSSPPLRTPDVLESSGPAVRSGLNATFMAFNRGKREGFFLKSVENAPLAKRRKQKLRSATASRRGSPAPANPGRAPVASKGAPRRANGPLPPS", "assay": "Inhibition of RPS6KA4 at 1 uM in presence of 10 uM ATP by Select Screen kinase assay relative to untreated control"}, "[11]": {"biological_target": "Serine/threonine-protein kinase 4 (Homo sapiens) (UniProt Q13043)", "sequence (Q13043 whole entry)": "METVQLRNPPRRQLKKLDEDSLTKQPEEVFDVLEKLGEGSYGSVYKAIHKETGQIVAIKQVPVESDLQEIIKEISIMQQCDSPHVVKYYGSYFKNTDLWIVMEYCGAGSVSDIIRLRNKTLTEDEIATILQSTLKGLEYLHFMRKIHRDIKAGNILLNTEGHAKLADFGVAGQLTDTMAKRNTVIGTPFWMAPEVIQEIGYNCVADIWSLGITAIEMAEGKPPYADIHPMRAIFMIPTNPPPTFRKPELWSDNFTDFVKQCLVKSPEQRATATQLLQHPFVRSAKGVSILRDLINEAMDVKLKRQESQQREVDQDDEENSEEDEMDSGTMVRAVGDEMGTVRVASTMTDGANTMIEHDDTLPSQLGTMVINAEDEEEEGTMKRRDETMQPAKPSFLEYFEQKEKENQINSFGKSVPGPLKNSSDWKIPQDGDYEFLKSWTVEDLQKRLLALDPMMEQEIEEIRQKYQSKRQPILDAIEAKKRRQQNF", "assay": "Inhibition of STK4 at 1 uM in presence of 10 uM ATP by Select Screen kinase assay relative to untreated control", "how_it_was_run": "as §2"}, "[12]": {"biological_target": "Protein kinase C delta type (Homo sapiens) (UniProt Q05655)", "assay": "Inhibition of PRKCD at 1 uM in presence of 10 uM ATP by Select Screen kinase assay relative to untreated control", "how_it_was_run": "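Profiling panel of 220 purified kinases (SelectScreen), each compound tested at 1 μM. Read-out is percent inhibition of kinase activity.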"}, "[13]": {"biological_target": "Beta-adrenergic receptor kinase 1 (Homo sapiens) (UniProt P25098)", "assay": "Inhibition of ADRBK1 at 1 uM in presence of 10 uM ATP by Select Screen kinase assay relative to untreated control", "how_it_was_run": "as §1"}, "[14]": {"biological_target": "Ephrin type-B receptor 3 (Homo sapiens) (UniProt P54753)", "assay": "Inhibition of EPHB3 at 1 uM in presence of 10 uM ATP by Select Screen kinase assay relative to untreated control", "how_it_was_run": "(§3)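 Part of a 220-kinase panel of purified kinases, each tested with compound at 1 μM. Percent inhibition was measured in the Invitrogen SelectScreen profiling assay.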"}, "[15]": {"biological_target": "Tyrosine-protein kinase ITK/TSK (Homo sapiens) (UniProt Q08881)", "sequence (Q08881 whole entry)": "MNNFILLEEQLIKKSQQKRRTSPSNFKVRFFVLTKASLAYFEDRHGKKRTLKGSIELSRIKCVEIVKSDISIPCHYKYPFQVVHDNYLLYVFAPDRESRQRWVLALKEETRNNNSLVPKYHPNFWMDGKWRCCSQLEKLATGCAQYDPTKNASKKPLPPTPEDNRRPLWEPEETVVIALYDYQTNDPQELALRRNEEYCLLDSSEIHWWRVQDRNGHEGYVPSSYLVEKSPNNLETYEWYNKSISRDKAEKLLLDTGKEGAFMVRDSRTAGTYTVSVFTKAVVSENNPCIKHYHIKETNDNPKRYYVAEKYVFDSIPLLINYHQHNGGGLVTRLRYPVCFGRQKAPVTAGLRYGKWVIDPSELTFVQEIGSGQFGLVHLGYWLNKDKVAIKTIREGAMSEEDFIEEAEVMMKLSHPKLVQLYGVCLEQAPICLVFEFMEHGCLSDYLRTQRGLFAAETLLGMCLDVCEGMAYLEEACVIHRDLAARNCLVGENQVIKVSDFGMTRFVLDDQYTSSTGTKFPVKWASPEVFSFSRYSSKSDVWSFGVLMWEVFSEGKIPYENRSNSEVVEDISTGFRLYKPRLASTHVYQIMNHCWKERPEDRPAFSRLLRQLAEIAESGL", "assay": "Inhibition of ITK at 1 uM in presence of 10 uM ATP by Select Screen kinase assay relative to untreated control"}, "[16]": {"biological_target": "Vascular endothelial growth factor receptor 2 (Homo sapiens) (UniProt P35968)", "assay": "Inhibition of KDR at 1 uM in presence of 10 uM ATP by Select Screen kinase assay relative to untreated control", "how_it_was_run": "(§4)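 Single-concentration profiling at 1 μM against a panel of 220 purified kinases, run as an outsourced SelectScreen kinase profiling service. Activity is expressed as percent inhibition.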"}, "[17]": {"biological_target": "Insulin receptor (Homo sapiens) (UniProt P06213)", "sequence (P06213 28-758 limits assumed)": "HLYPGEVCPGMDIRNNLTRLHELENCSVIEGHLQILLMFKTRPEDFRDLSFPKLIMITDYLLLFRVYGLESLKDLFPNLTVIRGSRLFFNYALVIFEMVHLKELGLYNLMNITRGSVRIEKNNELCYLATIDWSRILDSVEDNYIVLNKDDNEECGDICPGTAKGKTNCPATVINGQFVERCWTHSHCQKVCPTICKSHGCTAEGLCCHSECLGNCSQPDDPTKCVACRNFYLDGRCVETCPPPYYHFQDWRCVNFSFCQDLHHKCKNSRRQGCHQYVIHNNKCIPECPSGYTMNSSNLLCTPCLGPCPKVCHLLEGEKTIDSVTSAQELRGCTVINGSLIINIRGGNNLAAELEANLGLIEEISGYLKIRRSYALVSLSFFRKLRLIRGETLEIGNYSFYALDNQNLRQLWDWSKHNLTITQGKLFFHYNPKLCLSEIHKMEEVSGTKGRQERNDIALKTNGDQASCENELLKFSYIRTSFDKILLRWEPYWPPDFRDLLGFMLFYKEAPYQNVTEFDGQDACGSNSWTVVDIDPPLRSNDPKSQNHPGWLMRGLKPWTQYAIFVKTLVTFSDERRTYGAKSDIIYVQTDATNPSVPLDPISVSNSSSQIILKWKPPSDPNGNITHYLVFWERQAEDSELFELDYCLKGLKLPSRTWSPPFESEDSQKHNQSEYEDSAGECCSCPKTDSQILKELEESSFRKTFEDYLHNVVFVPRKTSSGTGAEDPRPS", "sequence (P06213 763-1382 limits assumed)": "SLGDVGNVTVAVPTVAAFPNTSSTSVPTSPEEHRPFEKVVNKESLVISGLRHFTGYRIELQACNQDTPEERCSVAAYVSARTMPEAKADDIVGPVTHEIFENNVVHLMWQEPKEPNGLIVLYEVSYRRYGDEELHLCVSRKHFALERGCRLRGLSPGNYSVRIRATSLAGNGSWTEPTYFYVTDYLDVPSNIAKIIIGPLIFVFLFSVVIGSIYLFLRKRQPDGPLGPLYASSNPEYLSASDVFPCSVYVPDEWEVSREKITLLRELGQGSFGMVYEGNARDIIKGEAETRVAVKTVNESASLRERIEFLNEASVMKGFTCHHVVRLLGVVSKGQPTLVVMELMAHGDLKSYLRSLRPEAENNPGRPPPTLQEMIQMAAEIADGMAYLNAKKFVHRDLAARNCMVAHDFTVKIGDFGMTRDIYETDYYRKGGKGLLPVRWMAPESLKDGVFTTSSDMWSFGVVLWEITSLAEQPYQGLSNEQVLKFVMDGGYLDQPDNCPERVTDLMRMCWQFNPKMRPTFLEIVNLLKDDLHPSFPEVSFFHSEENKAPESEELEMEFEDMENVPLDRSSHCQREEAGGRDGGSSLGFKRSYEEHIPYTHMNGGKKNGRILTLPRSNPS", "assay": "Inhibition of INSR at 1 uM in presence of 10 uM ATP by Select Screen kinase assay relative to untreated control"}, "[18]": {"biological_target": "Protein kinase C theta type (Homo sapiens) (UniProt Q04759)", "assay": "Inhibition of PRKCQ at 1 uM in presence of 10 uM ATP by Select Screen kinase assay relative to untreated control"}, "[19]": {"biological_target": "Ephrin type-B receptor 4 (Homo sapiens) (UniProt P54760)", "assay": "Inhibition of EPHB4 at 1 uM in presence of 10 uM ATP by Select Screen kinase assay relative to untreated control", "how_it_was_run": "as §1"}, "[20]": {"biological_target": "Receptor-type tyrosine-protein kinase FLT3 (Homo sapiens) (UniProt P36888)", "assay": "Inhibition of FLT3 at 1 uM in presence of 10 uM ATP by Select Screen kinase assay relative to untreated control", "how_it_was_run": "as §4"}, "[21]": {"biological_target": "Serine/threonine-protein kinase D2 (Homo sapiens) (UniProt Q9BZL6)", "assay": "Inhibition of PRKD2 at 1 uM in presence of 10 uM ATP by Select Screen kinase assay relative to untreated control"}, "[22]": {"biological_target": "Tyrosine-protein kinase JAK2 (Homo sapiens) (UniProt O60674)", "assay": "Inhibition of JAK2 at 1 uM in presence of 10 uM ATP by Select Screen kinase assay relative to untreated control", "how_it_was_run": "as §4"}, "[23]": {"biological_target": "Casein kinase II subunit alpha (Homo sapiens) (UniProt P68400)", "sequence (P68400 whole entry, looked up)": "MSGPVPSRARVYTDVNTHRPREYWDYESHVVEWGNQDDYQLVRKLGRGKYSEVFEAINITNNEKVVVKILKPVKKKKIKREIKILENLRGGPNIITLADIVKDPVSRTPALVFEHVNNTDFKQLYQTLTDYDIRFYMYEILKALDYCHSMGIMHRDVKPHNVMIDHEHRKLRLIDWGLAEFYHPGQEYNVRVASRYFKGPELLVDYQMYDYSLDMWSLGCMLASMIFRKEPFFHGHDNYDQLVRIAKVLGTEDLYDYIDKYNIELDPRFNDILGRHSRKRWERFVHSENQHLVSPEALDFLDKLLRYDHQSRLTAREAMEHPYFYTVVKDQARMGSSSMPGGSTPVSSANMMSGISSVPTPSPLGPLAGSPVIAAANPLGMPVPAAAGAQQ", "assay": "Inhibition of CSNK2A1 at 1 uM in presence of 10 uM ATP by Select Screen kinase assay relative to untreated control", "how_it_was_run": "as §3"}, "[24]": {"biological_target": "Ribosomal protein S6 kinase alpha-6 (Homo sapiens) (UniProt Q9UK32)", "assay": "Inhibition of RPS6KA6 at 1 uM in presence of 10 uM ATP by Select Screen kinase assay relative to untreated control", "how_it_was_run": "as §2"}, "[25]": {"tested_on": "Platelet-derived growth factor receptor alpha (Homo sapiens), P16234 [T674I]", "sequence (P16234 whole entry T674I)": "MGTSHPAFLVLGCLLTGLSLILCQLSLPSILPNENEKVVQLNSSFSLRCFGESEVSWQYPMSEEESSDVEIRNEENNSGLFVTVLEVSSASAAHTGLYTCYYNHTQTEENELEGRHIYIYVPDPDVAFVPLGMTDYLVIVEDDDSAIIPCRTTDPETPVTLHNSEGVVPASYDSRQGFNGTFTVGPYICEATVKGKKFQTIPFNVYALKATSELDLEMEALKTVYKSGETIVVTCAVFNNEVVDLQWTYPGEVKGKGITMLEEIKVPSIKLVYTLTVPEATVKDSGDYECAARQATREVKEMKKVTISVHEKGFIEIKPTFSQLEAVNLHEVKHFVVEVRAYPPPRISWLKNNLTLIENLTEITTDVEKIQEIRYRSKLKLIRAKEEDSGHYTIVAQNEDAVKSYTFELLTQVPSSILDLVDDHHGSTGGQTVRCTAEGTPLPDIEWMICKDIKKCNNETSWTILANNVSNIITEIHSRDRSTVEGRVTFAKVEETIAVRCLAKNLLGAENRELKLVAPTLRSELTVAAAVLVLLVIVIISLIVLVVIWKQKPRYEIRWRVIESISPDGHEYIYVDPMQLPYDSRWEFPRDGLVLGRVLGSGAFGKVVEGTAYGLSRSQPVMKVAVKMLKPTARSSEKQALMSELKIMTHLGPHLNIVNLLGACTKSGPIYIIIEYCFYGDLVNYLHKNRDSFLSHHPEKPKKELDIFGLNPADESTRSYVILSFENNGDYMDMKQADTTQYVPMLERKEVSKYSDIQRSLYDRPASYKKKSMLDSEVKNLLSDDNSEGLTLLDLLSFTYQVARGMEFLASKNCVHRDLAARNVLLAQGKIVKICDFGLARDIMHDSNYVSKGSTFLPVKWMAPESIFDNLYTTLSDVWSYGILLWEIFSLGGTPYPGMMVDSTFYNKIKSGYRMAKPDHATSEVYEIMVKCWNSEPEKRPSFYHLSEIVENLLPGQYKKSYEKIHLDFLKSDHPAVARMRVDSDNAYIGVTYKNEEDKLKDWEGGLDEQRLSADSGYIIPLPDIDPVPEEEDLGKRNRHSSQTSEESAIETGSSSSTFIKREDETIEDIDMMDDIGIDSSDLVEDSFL", "assay": "Inhibition of PDGFRalpha T674I mutant at 1 uM in presence of 10 uM ATP by Select Screen kinase assay relative to untreated control", "how_it_was_run": "as §2"}, "[26]": {"biological_target": "Tyrosine-protein kinase ABL2 (Homo sapiens) (UniProt P42684)", "assay": "Inhibition of ABL2 at 1 uM in presence of 10 uM ATP by Select Screen kinase assay relative to untreated control", "how_it_was_run": "as §1"}, "[27]": {"biological_target": "cAMP-dependent protein kinase catalytic subunit PRKX (Homo sapiens) (UniProt P51817)", "assay": "Inhibition of PRKX at 1 uM in presence of 10 uM ATP by Select Screen kinase assay relative to untreated control"}},
  "data": [
    {"smiles": "COc1ccccc1N1CCN(c2ncnc3[nH]nc(Br)c23)CC1", "values": [
      {"measurement": "inhibition", "setting": "[1]", "value": 2, "unit": "%"},
      {"measurement": "inhibition", "setting": "[2]", "value": 17, "unit": "%"},
      {"measurement": "inhibition", "setting": "[3]", "value": 2, "unit": "%"},
      {"measurement": "inhibition", "setting": "[4]", "value": 0, "unit": "%"},
      {"measurement": "inhibition", "setting": "[5]", "value": 4, "unit": "%"},
      {"measurement": "inhibition", "setting": "[6]", "value": -1, "unit": "%"},
      {"measurement": "inhibition", "setting": "[7]", "value": 10, "unit": "%"},
      {"measurement": "inhibition", "setting": "[8]", "value": 12, "unit": "%"},
      {"measurement": "inhibition", "setting": "[9]", "value": 3, "unit": "%"},
      {"measurement": "inhibition", "setting": "[10]", "value": 90, "unit": "%"},
      {"measurement": "inhibition", "setting": "[11]", "value": 19, "unit": "%"},
      {"measurement": "inhibition", "setting": "[12]", "value": -5, "unit": "%"},
      {"measurement": "inhibition", "setting": "[13]", "value": 8, "unit": "%"},
      {"measurement": "inhibition", "setting": "[14]", "value": 13, "unit": "%"},
      {"measurement": "inhibition", "setting": "[15]", "value": 16, "unit": "%"},
      {"measurement": "inhibition", "setting": "[16]", "value": 52, "unit": "%"},
      {"measurement": "inhibition", "setting": "[17]", "value": 3, "unit": "%"},
      {"measurement": "inhibition", "setting": "[18]", "value": 15, "unit": "%"},
      {"measurement": "inhibition", "setting": "[19]", "value": 11, "unit": "%"},
      {"measurement": "inhibition", "setting": "[20]", "value": 60, "unit": "%"},
      {"measurement": "inhibition", "setting": "[21]", "value": 4, "unit": "%"},
      {"measurement": "inhibition", "setting": "[22]", "value": -9, "unit": "%"},
      {"measurement": "inhibition", "setting": "[23]", "value": 18, "unit": "%"},
      {"measurement": "inhibition", "setting": "[24]", "value": 28, "unit": "%"},
      {"measurement": "inhibition", "setting": "[25]", "value": 8, "unit": "%"},
      {"measurement": "inhibition", "setting": "[26]", "value": 4, "unit": "%"},
      {"measurement": "inhibition", "setting": "[27]", "value": 21, "unit": "%"}
    ]},
    {"smiles": "O=C(NCCCNc1nc(Nc2cccc(NC(=O)N3CCCC3)c2)ncc1I)c1cccs1", "values": [
      {"measurement": "inhibition", "setting": "[1]", "value": 84, "unit": "%"},
      {"measurement": "inhibition", "setting": "[2]", "value": 3, "unit": "%"},
      {"measurement": "inhibition", "setting": "[3]", "value": 84, "unit": "%"},
      {"measurement": "inhibition", "setting": "[4]", "value": 8, "unit": "%"},
      {"measurement": "inhibition", "setting": "[5]", "value": 6, "unit": "%"},
      {"measurement": "inhibition", "setting": "[6]", "value": 1, "unit": "%"},
      {"measurement": "inhibition", "setting": "[7]", "value": 25, "unit": "%"},
      {"measurement": "inhibition", "setting": "[8]", "value": 89, "unit": "%"},
      {"measurement": "inhibition", "setting": "[9]", "value": 2, "unit": "%"},
      {"measurement": "inhibition", "setting": "[10]", "value": 75, "unit": "%"},
      {"measurement": "inhibition", "setting": "[11]", "value": 36, "unit": "%"},
      {"measurement": "inhibition", "setting": "[12]", "value": 24, "unit": "%"},
      {"measurement": "inhibition", "setting": "[13]", "value": 15, "unit": "%"},
      {"measurement": "inhibition", "setting": "[14]", "value": 10, "unit": "%"},
      {"measurement": "inhibition", "setting": "[15]", "value": 56, "unit": "%"},
      {"measurement": "inhibition", "setting": "[16]", "value": 79, "unit": "%"},
      {"measurement": "inhibition", "setting": "[17]", "value": 7, "unit": "%"},
      {"measurement": "inhibition", "setting": "[18]", "value": 38, "unit": "%"},
      {"measurement": "inhibition", "setting": "[19]", "value": 8, "unit": "%"},
      {"measurement": "inhibition", "setting": "[20]", "value": 95, "unit": "%"},
      {"measurement": "inhibition", "setting": "[21]", "value": 76, "unit": "%"},
      {"measurement": "inhibition", "setting": "[22]", "value": 74, "unit": "%"},
      {"measurement": "inhibition", "setting": "[23]", "value": 16, "unit": "%"},
      {"measurement": "inhibition", "setting": "[24]", "value": 58, "unit": "%"},
      {"measurement": "inhibition", "setting": "[25]", "value": 55, "unit": "%"},
      {"measurement": "inhibition", "setting": "[26]", "value": 37, "unit": "%"},
      {"measurement": "inhibition", "setting": "[27]", "value": 105, "unit": "%"}
    ]}
  ]
}
